Measurements taken from ChEMBL document CHEMBL1158283, “Four new bioactive manzamine-type alkaloids from the Philippine marine sponge Xestospongia ashmorica” (1996).
Values after ≈ are worked out from the molar mass of the structure shown.

Assays:
Format in all cases: functional
[1] = system: L5178Y; assay: Cytotoxicity against mouse L5178Y cells after 72 hrs by MTT assay; conditions: read-out: ED50 (the source's name)
How it was run: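 L5178y mouse lymphoma cells in Eagle's MEM plus 10% horse serum, roller tube culture; cultures started at 5×1000 cells/mL, exposed to 0.3–20 μg/mL, incubated 72 h at 37 °C. Growth assessed by MTT assay and by cell counting; ED50 reported in μg/mL.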

[2] = system: Spodoptera littoralis; assay: Insecticidal activity against Spodoptera littoralis neonate larvae assessed as inhibition of larval growth at 132 ppm administered with artificial diet after 6 days by chronic feeding experiment relative to control; conditions: 144 h
How it was run: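 Neonate S. littoralis larvae (n = 20) from a laboratory colony, fed artificial diet spiked at 132 ppm for 6 days; survival and weight of surviving larvae recorded and expressed as growth inhibition versus untreated controls.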

[3] = system: Spodoptera littoralis; assay: Insecticidal activity against Spodoptera littoralis neonate larvae assessed as inhibition of larval growth drug administered with artificial diet after 6 days by chronic feeding experiment
How it was run: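 Dose-response feeding assay: neonate S. littoralis larvae (n = 20) held 6 days on artificial diet spiked at 26–132 ppm; survival and surviving-larva weights compared with controls, ED50 (ppm) derived by probit analysis of the dose-response curve.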

[4] = system: Staphylococcus aureus; assay: Antibacterial activity against Staphylococcus aureus ATCC 25923 at 100 ug after 24 hrs by agar plate diffusion assay; conditions: ATCC 25923, 24 h, read-out: IZ
How it was run: (§1)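 Sterile susceptibility disks (5 mm diameter) loaded with 100 μg compound, placed on agar plates seeded with test bacterium (B. subtilis 168, S. aureus ATCC 25923, E. coli ATCC 25922); plates incubated 24 h at 37 °C, then inhibition zone diameter read.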

[5] = system: Bacillus subtilis; assay: Antibacterial activity against Bacillus subtilis 168 at 100 ug after 24 hrs by agar plate diffusion assay; conditions: Bacillus subtilis, 168, 24 h; read-out: IZ; how it was run: as §1

| Structure (SMILES) | EC50 [1] [µg/mL] | inhibition at 132 ppm [2] [%] | ED50 [3] [ppm] | zone of inhibition at 100 µg/disc [4] [mm] | zone of inhibition at 100 µg/disc [5] [mm] |
| --- | --- | --- | --- | --- | --- |
| [O-][n+]1ccc2c([nH]c3ccccc32)c1C1=C[C@@]2(O)CC/C=C\CCCCN3CC[C@@H]1[C@]1(C[C@@H]4/C=C\CCCCN4[C@H]12)C3 | 1.6 (≈ 2.83 µM) | 9.5 | – | – | – |
| [O-][n+]1ccc2c([nH]c3ccccc32)c1C1=C[C@@]2(O)CC/C=C\CCCCN3CC[C@@H]1[C@]1(CC/C=C\CCCCN[C@H]12)C3 | 3.2 (≈ 5.65 µM) | 16.2 | – | – | – |
| [O-][N+]1=C(C2=C[C@@]3(O)CC/C=C\CCCCN4CC[C@@H]2[C@]2(C[C@@H]5/C=C\CCCCN5[C@H]23)C4)c2[nH]c3ccccc3c2CC1 | 1.6 (≈ 2.82 µM) | 26.4 | – | – | – |
| O[C@]12C=C(c3nccc4c3[nH]c3ccccc34)C3CCN(CCCC/C=C\CC1)C[C@@]31C[C@]34CC[C@H](CCCN3[C@H]12)O4 (some centres undefined) [6-Deoxymanzamine X] | 1.8 (≈ 3.19 µM) | 18.5 | – | – | – |
| O[C@]12C=C(c3nccc4c3[nH]c3ccccc34)[C@@H]3CCN(CCCC/C=C\CC1)C[C@@]31C[C@@H]3/C=C\CCCCN3[C@H]12 [MANZAMINE A] | 1.8 (≈ 3.28 µM) | 80 | 35 | 7 | 7 |
| O=C1CCCN2[C@@H](CC1)C[C@]13CN4CCCC/C=C\CC[C@](O)(C=C(c5nccc6c5[nH]c5ccccc56)C1CC4)[C@H]23 (some centres undefined) [MANZAMINE E] | 6.6 (≈ 11.7 µM) | 0 | – | – | – |
| O=C1CCCN2[C@@H](CC1)C[C@]13CN4CCCC/C=C\CC[C@](O)(C=C(c5nccc6c5[nH]c5c(O)cccc56)C1CC4)[C@H]23 (some centres undefined) [MANZAMINE F] | 2.3 (≈ 3.96 µM) | 50.6 | – | – | – |
| O[C@]12C=C(c3nccc4c3[nH]c3ccccc34)[C@@H]3CCN(CCCC/C=C\CC1)C[C@@]31CC/C=C\CCCCN[C@H]12 [MANZAMINE J] | 25 (≈ 45.4 µM) | 2 | – | – | – |
